# This is a sample that favours compounds with a hit; in the whole collection about 3.7% have one here.
# KCNQ1 block: inhibitors of human KCNQ1 potassium channel | P51787 | CHO-K1 KCNQ1, FluxOR thallium flux fluorescence; stronger effect = higher value | B-score at 10 µM | 310,000 tested, 1.3% active;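 active = compounds whose thallium flux B-score, printed positive for inhibition, exceeds three library SD while starting fluorescence stays within three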;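 note: channel opened by potassium depolarization with thallium stimulus after 20 min compound exposure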
# Kir21 inh: blocks the mouse Kir2.1 inward-rectifier potassium channel | P35561 | 310,000 tested, 0.85% active | HEK293-Kir2.1, FluxOR thallium flux fluorescence; stronger effect = lower value | B-score at 10 µM;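 active = fluorescence ratio B-score at or below minus 3 SD of library scores, with starting-brightness B-score within 2 SD, cut at about -4.2 in these data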;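 note: channel flux triggered by added potassium and thallium sulfate stimulus; B-score of peak minus minimum fluorescence over baseline after thallium stimulus; more negative B-score means stronger Kir2.1 block with less thallium influx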
# hERG rescue: hERG (human) protection from proarrhythmic block; Q12809; CHO-hERG, FluxOR thallium flux, dofetilide IC70 present; activation (rescue from dofetilide block), less the hit threshold, % at 10 µM; 310,000 tested, 0.51% active; AID 1511;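 active = activation above the mean of controls blocked by dofetilide plus 5 SD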;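 note: thallium influx through hERG after potassium depolarization seen as dye fluorescence rise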
# KCNQ1 pot: human KCNQ1 channel potentiation or activation; 310,000 tested, 0.35% active; CHO-K1 KCNQ1, thallium flux FluxOR fluorescence; stronger effect = higher value; AID 2648; B-score at 10 µM; P51787;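 active = fluorescence ratio B-score, a plate-corrected score, at least three library SD, with initial intensity B-score within 5 SD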
#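 Medium – assay buffer, equal DMSO in all wells · Material – CHO-K1 cell line with stable KCNQ1 potassium channel expression · Signal – kinetic FluxOR thallium fluorescence, 10-s 1-Hz baseline, 110-s post-stimulus read · Compound – single concentration per compound, DMSO matched to controls · Schedule – 37 °C overnight plating, 90-min dark dye load, 20-min compound pretreatment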
# KCNK9 block: blocks the human KCNK9 two-pore domain potassium channel. B-score at 10 µM. AID 488922. HEK293 KCNK9, FluxOR thallium flux fluorescence; stronger effect = lower value. 310,000 tested, 1.2% active;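 active = ratio B-score over 3 SD below the library mean, with starting fluorescence within 5 SD of its mean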;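 note: negative B-score means less thallium flux so channel inhibition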
# KCNK3 inh: human KCNK3 channel inhibition, primary screen; O14649; CHO-KCNK3 thallium flux, FluxOR fluorescence; stronger effect = lower value; B-score at 10 µM; 340,000 tested, 0.84% active;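 active = B-score under library mean minus 4 SD, starting fluorescence ratio at most library mean plus 5 SD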;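 note: more negative B-score means stronger inhibition of thallium flux through KCNK3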
# KCNQ1 inh valid: human KCNQ1 channel inhibition, validation assay; 1,600 tested, 93% active; inhibition, % at 10 µM; KCNQ1 cell line, FluxOR thallium flux fluorescence; shares compounds with KCNQ1 block;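 active = primary screen active, with duplicate mean exceeding buffer control mean plus 3 SD of buffer wells, cut at about 28% in these data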
# CHO Tl flux: activity in parental CHO cells lacking KCNQ1. shares compounds with KCNQ1 block. parental CHO-K1, FluxOR thallium flux fluorescence ratio; stronger effect = lower value; zero means no signal rise above baseline. fluorescence ratio (Tl flux) at 10 µM. 1,600 tested, 21% active;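 active = mean of duplicate thallium-flux fluorescence ratios in parental host cells more than 5 SD below the buffer control mean, cut at about 0.38 in these data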;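 note: ratio is peak minus minimum fluorescence divided by baseline fluorescence; actives read low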
# KCNQ1 APC inh: blocks human KCNQ1 current in automated patch clamp | shares compounds with KCNQ1 block | KCNQ1-CHO cells | AID 624120 | 490 tested, 20% active | calls only at 10 µM;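 active = KCNQ1 current drop exceeding 3 SD of negative control wells, seen in both duplicate runs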;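 note: steady state current during a 2 s step from -80 to +40 mV; negative values mean current inhibition and positive values mean potentiation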
# KCNQ2 inh: KCNQ1 inhibitor that also blocks rat KCNQ2 channel; shares compounds with KCNQ1 block; AID 651746; inhibition, % at 10 µM; KCNQ2 cells, FluxOR thallium flux fluorescence; 1,600 tested, 71% active;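 active = mean percent inhibition of the KCNQ2 thallium signal more than 5 SD above the buffer-only control wells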;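 note: KCNQ2 expressed in CHO cells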
# KCNQ1 KCNE1 spec: human KCNQ1/KCNE1 inhibition in KCNQ1 specificity screen | shares compounds with KCNQ1 block | KCNQ1/KCNE1 cells, FluxOR thallium flux fluorescence | inhibition, % at 10 µM | 1,600 tested, 77% active | AID 652147;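 active = mean percent inhibition of duplicate wells above the buffer-only control mean plus 3 SD of those controls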
# Target sequence (P51787 whole entry, looked up): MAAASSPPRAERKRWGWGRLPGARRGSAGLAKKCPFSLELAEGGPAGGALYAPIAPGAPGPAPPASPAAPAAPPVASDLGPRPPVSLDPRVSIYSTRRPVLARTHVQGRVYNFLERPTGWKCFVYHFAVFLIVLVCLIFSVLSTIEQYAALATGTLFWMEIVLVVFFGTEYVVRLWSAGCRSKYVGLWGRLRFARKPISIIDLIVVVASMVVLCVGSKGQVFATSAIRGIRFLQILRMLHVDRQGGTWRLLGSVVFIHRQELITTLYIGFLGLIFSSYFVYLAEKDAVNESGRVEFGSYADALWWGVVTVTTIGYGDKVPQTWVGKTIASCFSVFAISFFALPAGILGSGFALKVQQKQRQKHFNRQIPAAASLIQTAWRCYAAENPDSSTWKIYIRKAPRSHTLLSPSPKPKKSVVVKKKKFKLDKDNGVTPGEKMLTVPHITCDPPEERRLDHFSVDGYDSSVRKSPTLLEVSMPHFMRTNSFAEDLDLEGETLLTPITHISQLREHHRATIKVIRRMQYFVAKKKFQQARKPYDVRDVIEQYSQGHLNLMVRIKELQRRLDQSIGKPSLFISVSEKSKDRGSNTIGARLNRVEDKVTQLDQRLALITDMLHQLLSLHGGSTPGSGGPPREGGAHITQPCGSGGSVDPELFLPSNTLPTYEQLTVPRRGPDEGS
# Numbers stand for hits; – = inactive; · = not tested or not shown; + = active, no number.
SMILES,KCNQ1 block,Kir21 inh,hERG rescue,KCNQ1 pot,KCNK9 block,KCNK3 inh,KCNQ1 inh valid,CHO Tl flux,KCNQ2 inh,KCNQ1 KCNE1 spec,others
Fc1ccccc1N1CCN(c2nc3ccccc3n3nnnc23)CC1,7,–,–,–,–,–,76.0,–,71.0%,83.5%,
CC(=O)c1ccc(NC(=O)Nc2cccc(Cl)c2)cc1,8,–,–,–,–,–,88.0,–,60.7%,–,KCNQ1 APC inh=–
O=C(CNCCC1=CCCCC1)Nc1ccccc1N1CCCCC1,8,–,–,–,–,–,132,0.37,110%,179%,
COc1ccc(CCC(=O)OCc2csc(CC(=O)Nc3ccccc3C)n2)cc1,–,–,–,–,–,–,·,·,·,·,
Cc1ccc2nc(SCC(=O)Nc3cc(C(C)(C)C)nn3-c3ccccc3)[nH]c2c1,8,–,–,–,–,–,96,–,111%,141%,KCNQ1 APC inh=+
CCOC(=O)c1sc(NC(=O)c2ccc(OC)cc2)nc1C,–,–,–,–,–,–,·,·,·,·,
CSc1cccc(NC(=O)Nc2ccc(Cl)cc2)c1,17,–,–,–,–,–,68.5,–,60.7%,43.5%,
O=C(COc1cccc(C(F)(F)F)c1)Nc1ccc(S(=O)(=O)N2CCCCC2)cc1,8,–,–,–,–,–,107.0,–,98.7%,67.0%,KCNQ1 APC inh=–
CCOc1ccc(N=C2NC(=O)S/C2=C\c2ccc(N(C)C)cc2)cc1,10,–,–,–,–,–,181,–,–,–,
COc1ccc(C=O)cc1CN1CCCN(Cc2ccc(Cl)cc2)S1(=O)=O,–,–,–,–,–,–,·,·,·,·,
CCC1(c2ccc(F)cc2)NC(=O)N(CC(=O)N2CCN(S(=O)(=O)c3ccc(C)cc3C)CC2)C1=O (centres undefined),·,·,·,·,·,–,·,·,·,·,
Cc1cc(C)c(NC(=O)C2CCCO2)c(C)c1NC(=O)C1CCCO1 (centres undefined),–,–,–,–,–,–,·,·,·,·,
O=C(c1ccc2nc[nH]c2c1)N1CCN(c2ncc(C(F)(F)F)cc2Cl)CC1,8,–,–,–,–,–,–,–,–,–,
O=C(Nc1cccc(Cl)c1)OCCN1CCN(Cc2ccccc2)CCC1=O,11,–,–,–,–,–,70,–,99%,46%,
CCCn1nc(C(=O)N2CCc3ccccc32)c2ccccc2c1=O,·,·,·,·,·,–,·,·,·,·,
CCCCC(=O)O[C@H]1CC[C@H]2[C@@H]3CCc4cc(O)ccc4[C@H]3CC[C@]12C,6,–,–,–,–,–,72,–,63%,100%,
O=C(Nc1nc(-c2ccccc2)cs1)C1CCCCN1S(=O)(=O)c1ccc(Cl)cc1 (centres undefined),10,–,–,–,–,–,90.0,–,93.0%,131.0%,KCNQ1 APC inh=–
Cc1ccc(C)c(NC(=S)NCCSc2ccc(Cl)cc2)c1,8,–,–,–,–,–,121.5,–,90.0%,121.5%,KCNQ1 APC inh=–
Cc1ccc(NC(=O)c2cc(S(=O)(=O)N3CCOCC3)c(Br)s2)cc1,–,–,–,–,–,–,·,·,·,·,
CC(C)Cn1c(CCNC(=O)c2ccco2)nc2ccccc21,–,–,–,–,–,–,·,·,·,·,
C=CCSc1nc2sc(C)c(C)c2c(=O)n1CC=C,–,–,–,–,–,–,·,·,·,·,
N#C/C(=C\c1coc2ccc(O)cc2c1=O)C(=O)Nc1nc2ccccc2s1,26,–,–,–,–,–,+,0.13,–,–,
Cc1occc1-c1nnc(SCC(=O)N2CCOCC2)n1CCc1ccccc1,6,–,–,–,–,–,36,–,–,45%,
COc1ccc(-c2csc3ncnc(N4CCN(c5ccccc5O)CC4)c23)cc1,8,–,–,–,–,–,–,–,110%,–,
COC(=O)C1CCCCN1C(=O)c1cc(COc2cccc3cnccc23)on1 (centres undefined),9,–,–,–,–,–,25,–,75%,–,
SMILES,KCNQ1 block,Kir21 inh,hERG rescue,KCNQ1 pot,KCNK9 block,KCNK3 inh,KCNQ1 inh valid,CHO Tl flux,KCNQ2 inh,KCNQ1 KCNE1 spec,others
CC(=O)Nc1ccc(NC(=O)CCNC(=O)c2ccccc2Cl)cc1,–,–,–,–,–,–,·,·,·,·,
COc1ccc(OC)c(N=c2ssnc2Cl)c1,–,–,–,–,–,–,·,·,·,·,
O=C(CC(=O)c1ccccc1)Nc1ccccc1C(F)(F)F,–,–,–,–,–,–,·,·,·,·,
CCN(CC)CCN(C(=O)c1ccc2ncsc2c1)c1nc2cc3c(cc2s1)OCO3,10,–,–,–,–,–,92,–,89%,120%,KCNQ1 APC inh=+
COc1cc(OC)cc(C(=O)Nc2ccc(-c3nc4ccccc4o3)cc2)c1,10,–,–,–,–,–,129.5,–,89.0%,69.0%,KCNQ1 APC inh=–
O=C(O)CC1(CC(=O)NCc2csc(-c3cccs3)n2)CCCCC1,–,–,–,–,–,–,·,·,·,·,
O=C(Nc1ccccc1N1CCOCC1)c1ccccc1NS(=O)(=O)c1ccc(F)c(F)c1,7,–,–,–,–,–,59.0,–,74.3%,–,
Cc1ccc(S(=O)(=O)N2CCN(c3ncnc4scc(-c5ccc(F)cc5)c34)CC2)cc1,8,–,–,–,–,–,72,–,81%,–,
CC1(C)CCN2CCC(C)(C)c3c(O)ccc1c32,11,–,–,–,–,–,70.0,–,62.3%,58.0%,
CC(C)Cn1c(N)c(C(=O)COC(=O)c2cc(-c3ccccc3)nc3ccccc23)c(=O)n(C)c1=O,7,–,–,–,–,–,106,–,120%,156%,KCNQ1 APC inh=–
Cn1nccc1C(=O)NC1CC(C)(C)Cc2c1cnn2-c1ccc(F)cc1 (centres undefined),6,–,–,–,–,–,–,–,–,–,
O=C(Cc1ccccc1)NCC(=O)N1CCN(c2ccccc2)CC1,–,–,–,–,–,–,·,·,·,·,
O=C(Nc1ccccc1)Nc1ccccc1NS(=O)(=O)c1cccs1,10,–,–,–,–,–,64.0,–,63.7%,–,
NS(=O)(=O)c1cccc(NC(=O)CN2CCc3ccccc32)c1,–,–,–,–,–,–,·,·,·,·,
CCc1ccc(/C=C2/C(=O)N(c3ccccc3)C(=S)N2CC(=O)OC)s1,–,–,–,–,–,–,·,·,·,·,

# Source: PubChem BioAssay
